Source: PubChem (Broad Institute)
IDH1 mut inh = inhibitors of IDH1 R132H reductase, primary screen, biochemical, plate reader, single point; Isocitrate dehydrogenase [NADP] cytoplasmic (Homo sapiens), O75874; diaphorase/resazurin fluorescence, 60 min; inhibition, % at 10 µM; hit rate 0.18% among 70,000; in the data active = inhibition above about 34%; inconclusive = no clear call, values can overlap the other calls; inactive = below about 11%;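 also: 0% = DMSO and 100% = no enzyme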
GASC1 inh = inhibitors of GASC-1 (KDM4C) histone demethylase, primary screen, biochemical, single concentration HTS; Lysine-specific demethylase 4C (Homo sapiens), Q9H3R0; GST-KDM4C 2-372, H3K9me3 peptide, LANCE TR-FRET; inhibition, % at 12.5 µM; hit rate 0.15% among 96,000;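 active = mean replicate inhibition above about 25%, with at least 55% of replicates also reaching it, limit read from the data, passing the limit was not always enough; inconclusive = only one of those two conditions met; inactive = neither condition met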
Target sequence (Q9H3R0 2-372 limits assumed): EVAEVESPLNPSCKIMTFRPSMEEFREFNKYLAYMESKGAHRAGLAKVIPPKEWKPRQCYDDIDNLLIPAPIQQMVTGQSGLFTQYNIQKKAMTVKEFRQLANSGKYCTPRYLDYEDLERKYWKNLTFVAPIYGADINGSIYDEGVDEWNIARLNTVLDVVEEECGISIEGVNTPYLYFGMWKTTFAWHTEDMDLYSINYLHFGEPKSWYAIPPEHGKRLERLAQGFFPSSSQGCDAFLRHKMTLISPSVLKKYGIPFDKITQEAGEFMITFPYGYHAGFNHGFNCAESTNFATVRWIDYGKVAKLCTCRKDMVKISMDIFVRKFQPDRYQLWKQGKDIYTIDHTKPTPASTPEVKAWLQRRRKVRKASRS
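System: N-terminal GST-fused human GASC-1 (KDM4C) fragment, residues 2-372 / Amount: 10 nM GST-KDM4C in enzyme reaction / Also added: H3K9me3 peptide with Fe(II)/2OG / Times: 30 min demethylation and 1 h detection at room temperature / Signal: LANCE TR-FRET / Read-out basis: Fall in 671/618 emission ratio as inhibition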
Pf Dd2 growth = P. falciparum Dd2 growth inhibitors, primary screen, SYBR Green fluorescence, single dose replicates | 72 h; active compounds read low | activity change, % at 10 µM | hit rate 2.3% among 94,000 | AID 1159554, 2015; in the data active = activity change below about -80%; inconclusive = no clear call, values can overlap the other calls
T cruzi growth-1 = T. cruzi intracellular proliferation inhibitors, primary screen, cell-based, beta-gal Tulahuen parasites, NIH3T3 host, luminescence | hit rate 5.9% among 77,000 | T. cruzi beta-gal in NIH3T3, GalScreen luminescence, 90 h | inhibition, % at 8.34 µM;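 active = mean inhibition above about 93%, with at least 55% of replicates each passing it, limit read from the data, passing the limit was not always enough; inconclusive = only one of those two conditions holds; inactive = neither condition holds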
T cruzi growth-2 = T. cruzi intracellular proliferation inhibitors, confirmation, cell-based, NIH3T3 host, beta-gal parasite, luminescence, cherry-pick; AID 651739, 2012; T. cruzi beta-gal in NIH3T3, GalScreen luminescence, 90 h; hit rate 72% among 5,600; shares compounds with T cruzi growth-1; inhibition, % at 8.35 µM;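 active = mean replicate inhibition above about 95% and at least 55% of replicates individually reaching it, limit read from the data; inconclusive = only one of the two criteria is met; inactive = neither criterion is met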
T cruzi growth-3 = inhibitors of intracellular T. cruzi replication, confirmation, NIH3T3 host cells, beta-gal parasites, cherry-pick, set 2 | shares compounds with T cruzi growth-1 | T. cruzi beta-gal in NIH3T3, GalScreen luminescence, 90 h | inhibition, % at 2.09 µM | hit rate 21% among 5,600;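 active = mean inhibition above about 95%, with at least 55% of replicates also reaching it, limit read from the data; inconclusive = meets just one of the two conditions; inactive = meets neither condition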;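 also: plate controls were neutral control median for no effect and positive control median for full effect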
3T3 cytotox = cytotoxicity in mouse NIH/3T3 fibroblasts, confirmation, cytotoxicity control for T. cruzi proliferation inhibitor project, cell-based, cherry-pick, single point. shares compounds with T cruzi growth-1. cytotoxicity (signal decrease), % at 8.35 µM. NIH/3T3 viability, CellTiter-Glo ATP luminescence, 90 h. hit rate 14% among 5,600;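 active = mean signal decrease across replicates above about 35% based on untreated-well scatter, with enough replicates individually passing, limit read from the data; inconclusive = no rule stated though some were filed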;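 also: 0% = median of neutral control wells and 100% = median of positive control wells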
NIH3T3 tox 2 = NIH/3T3 fibroblast cytotoxicity, confirmation, cytotoxicity control, cell-based, cherry-pick, single point, set 2. shares compounds with T cruzi growth-1. NIH/3T3 viability, CellTiter-Glo ATP luminescence, 90 h. inhibition, % at 24.9 µM. hit rate 56% among 5,600. AID 651744, 2012;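 active = mean loss of cell viability signal at or above a set limit, and enough replicates individually reaching it; inconclusive = meets only the mean limit or only the replicate share; inactive = meets neither condition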;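 also: 0% = median of neutral control wells and 100% = median of positive control wells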
* = called active by the depositor; ? = inconclusive; . = not tested or not shown. Hits are enriched below; roughly 5.9% of the tested compounds scored in any of these assays.

SMILES	IDH1 mut inh	GASC1 inh	Pf Dd2 growth	T cruzi growth-1	T cruzi growth-2	T cruzi growth-3	3T3 cytotox	NIH3T3 tox 2
C/C=C/c1ccc2c(c1)O[C@@H](CN(C)C(=O)Nc1ccccc1)[C@@H](C)CN([C@H](C)CO)S2(=O)=O	-3.9	0.7	-16.2	22.0	.	.	.	.
COc1ccc(S(=O)(=O)N2CC3(CN(Cc4ccncc4)[C@H](CO)c4[nH]c5cc(OC)ccc5c43)C2)cc1	.	-0.1	-62.1	.	.	.	.	.
C[C@H]1CN([C@@H](C)CO)S(=O)(=O)c2ccc(C3=CCCC3)cc2O[C@@H]1CN(C)Cc1cccnc1	7.0	1.9	-62.6	102.9*	104.6*	103.9*	55.5*	62.8*
COc1cccc(NC(=O)N(C)C[C@@H]2Oc3cc(C#Cc4ccccc4)ccc3S(=O)(=O)N([C@H](C)CO)C[C@@H]2C)c1	.	.	-90.3*	86.4*	103.5*	?	31.6	21.5
C[C@H](CO)N1C[C@H](C)[C@@H](CN(C)C(=O)Nc2cccc(C(F)(F)F)c2)OCc2ccccc2-c2ccccc2C1=O	0.1	2.5	-64.6	51.2	.	.	.	.
CN(C)S(=O)(=O)c1ccc(NC(=O)CCC(=O)O)cc1	-0.6	.	.	.	.	.	.	.
CCCC#Cc1ccc2c(c1)O[C@H](CN(C)C(=O)c1ccncc1)[C@@H](C)CN([C@@H](C)CO)S2(=O)=O	6.7	-2.9	-48.7	80.1	.	.	.	.
CN1c2ccc(-c3ccccc3)cc2[C@H]2[C@H](CCN2C(=O)Cc2cccnc2)[C@H]1CO	.	0.8	6.0	?	99.0*	75.7	-10.9	-6.5
COc1cccc(NC(=O)N(C)C[C@H]2Oc3ncc(C#Cc4ccccc4)cc3C(=O)N([C@@H](C)CO)C[C@@H]2C)c1	.	.	-44.7	123.1*	112.2*	110.4*	-34.8	-1.0
CCCC#Cc1ccc([C@H]2[C@H]3CN(S(=O)(=O)c4ccccc4F)CCCCN3[C@H]2CO)cc1	.	0.6	-10.5	?	111.3*	77.3	22.7	104.7*
COc1ccccc1C#Cc1ccc([C@@H]2[C@@H](C#N)N(C(=O)C3CC3)[C@@H]2CO)cc1	.	-1.2	-3.0	80.0	.	.	.	.
Cc1noc(C)c1NC(=O)Nc1ccc2c(c1)C(=O)N([C@@H](C)CO)C[C@H](C)[C@H](CN(C)C(=O)Nc1ccc(C(F)(F)F)cc1)OCCCC[C@H](C)O2	-0.5	-1.7	-62.9	109.7*	96.2*	78.0	2.8	-9.4
Cc1ccc(-c2ccc([C@H]3[C@@H](CO)N4CCCCN(C(=O)Nc5ccccc5)C[C@@H]34)cc2)cc1	.	-1.9	28.6	118.1*	106.2*	85.8	9.9	77.7*
Cc1ccc(S(=O)(=O)Nc2ccc3c(c2)C(=O)N([C@@H](C)CO)C[C@@H](C)[C@H](CN(C)C(=O)Nc2ccc(C(F)(F)F)cc2)OCCCC[C@@H](C)O3)cc1	-2.3	-1.2	4.7	99.9*	102.1*	112.7*	31.7	36.3*
COc1ccc(NC(=O)N(C)C[C@@H]2OCc3ccccc3-c3c(n(C)c4ccccc34)C(=O)N([C@H](C)CO)C[C@@H]2C)c(OC)c1	.	-0.8	30.3	17.2	.	.	.	.
CCOC(=O)Nc1ccc2c(c1)N(C(=O)CCN1CCOCC1)c1ccccc1CC2	0.0	.	.	.	.	.	.	.
CCN(C[C@H]1[C@H](c2ccccc2)[C@@H](CO)N1C(C)=O)C(=O)c1cccc(F)c1	.	-1.5	-1.1	103.2*	-11.8	-5.2	-6.2	-7.0
O=C(C1CCCC1)N1C[C@H]2[C@@H](c3ccccc31)[C@H](CO)N2C(=O)c1ccccc1F	.	4.1	2.7	100.4*	90.4	37.8	5.9	?
C[C@@H]1CCCCO[C@H](CN(C)S(=O)(=O)c2ccc(Cl)cc2)[C@@H](C)CN([C@H](C)CO)C(=O)c2cc(NC(=O)c3ccccc3)ccc2O1	8.4	-2.1	-77.7	104.2	.	.	.	.
COc1ccccc1NC(=O)Cn1nc([N+](=O)[O-])c(Br)c1C	-0.1	.	.	.	.	.	.	.
CCCNC(=O)C[C@H]1CC[C@@H]2[C@H](COC[C@@H](O)CN2Cc2ccccc2F)O1	.	-2.5	10.1	96.7*	39.6	-10.8	1.3	9.5
COCC#Cc1ccc2c(c1)O[C@H](CN(C)CC1CCOCC1)[C@H](C)CN([C@@H](C)CO)S2(=O)=O	.	-0.3	-77.1	12.6	.	.	.	.
C[C@@H]1CN([C@@H](C)CO)S(=O)(=O)c2ccc(-c3ccncc3)cc2O[C@H]1CN(C)C(=O)Nc1ccc(F)cc1	.	-2.7	4.0	101.5*	101.2*	85.7	-11.2	64.0*
O=C1C=C(NCCc2ccccc2)CC(c2ccco2)C1 (stereo not given)	-0.1	.	.	.	.	.	.	.
COC(=O)c1ccc(Cl)c(NC(=O)C(C)N(c2ccc(C)cc2)S(C)(=O)=O)c1 (stereo not given)	-0.7	.	.	.	.	.	.	.
CC(C)CC#Cc1cnc2c(c1)C(=O)N([C@@H](C)CO)C[C@@H](C)[C@@H](CN(C)Cc1ccccc1F)O2	-1.5	-3.5	-20.4	?	106.7*	89.0	?	31.5*
CCCN(C)C[C@@H]1OCCCC[C@@H](C)Oc2ccc(NS(=O)(=O)c3ccc(C)cc3)cc2C(=O)N([C@@H](C)CO)C[C@@H]1C	0.8	0.5	-62.7	52.0	.	.	.	.
Cc1noc(C)c1S(=O)(=O)Nc1ccc2c(c1)C(=O)N([C@H](C)CO)C[C@@H](C)[C@H](CN(C)S(=O)(=O)c1ccc(Cl)cc1)OCCCC[C@@H](C)O2	.	-0.5	?	103.6*	106.8*	81.6	14.5	8.6
COc1ccccc1S(=O)(=O)N(C)C[C@H]1Oc2cc(/C=C/c3ccccc3)ccc2S(=O)(=O)N([C@@H](C)CO)C[C@@H]1C	-0.6	4.9	-58.3	128.0*	100.2*	101.0*	?	38.9*
COc1cc(NC(=O)C(C)N2C(=O)C3CC=C(Cl)CC3C2=O)ccc1[N+](=O)[O-] (stereo not given)	0.3	.	.	.	.	.	.	.
